# Experimental data from ChEMBL document CHEMBL1123109, “Alkyl esters of 3-adenin-9-yl-2-hydroxypropanoic acid: a new class of broad-spectrum antiviral agents” (1985).
# How the values were obtained:
# Assay type in all cases: functional
# Oryctolagus cuniculus [1] = species on record: Oryctolagus cuniculus; assay: Inhibitory effects on DNA, RNA, and Protein synthesis in rabbit kidney cells was evaluated for incorporation of [5-3H]-Urd; conditions: read-out: ID50 (the source's name)
# Human alphaherpesvirus 1 = assay: Inhibition of HSV-1 induced cytopathicity in PRK cells.
# [2] = system: Vesicular stomatitis virus; assay: Inhibition of Vesicular stomatitis virus induced cytopathicity in PRK cells.
# Oryctolagus cuniculus [3] = species on record: Oryctolagus cuniculus; assay: Inhibitory effects on DNA, RNA, and Protein synthesis in rabbit kidney cells was evaluated for incorporation of [methyl-3H]dThd]; conditions: read-out: ID50 (the source's name)
# HK [4] = assay: Minimum inhibitory concentration which is required to reduce virus-induced cytopathogenicity by 50% against Vesicular stomatitis virus in human kidney,
# How it was run: (§1)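 Vesicular stomatitis virus was inoculated at 100 CCID50 (100× the dose infecting 50% of cells) in each cell type: human embryonic skin-muscle fibroblasts, LR-strain trisomy-21 fibroblasts, HEp-2, CV-1, BS-C-1, Balb/3T3, RK13, human kidney, HeLa and Vero. CPE was read at 1–2 days in every cell type, once complete in untreated infected controls. The MIC is the concentration giving a 50% reduction in cytopathogenicity.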
# Vaccinia virus = assay: Inhibition of Vaccinia virus induced cytopathicity in PRK cells.; conditions: Orthopoxvirus vaccinia
# [5] = system: Vesicular stomatitis virus; assay: Inhibition of Vesicular stomatitis virus induced cytopathicity in HEp-2 cells.; how it was run: as §1
# Vero = assay: Cytotoxic concentration against Vero cells.; conditions: Chlorocebus sabaeus
# How it was run: (§2)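 Uninfected cells were incubated with compound for the same duration as the matching antiviral assay. The minimum cytotoxic concentration is the lowest one causing a microscopically detectable change in normal cell morphology.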
# [6] = system: Vesicular stomatitis virus; assay: Inhibition of Vesicular stomatitis virus induced cytopathicity in Vero cells.; how it was run: as §1
# HeLa = assay: Cytotoxic concentration against HeLa cells.; conditions: Homo sapiens; how it was run: as §2
# PRK = assay: Cytotoxic concentration against PRK cells.; conditions: Oryctolagus cuniculus; how it was run: as §2
# Sindbis virus = assay: Inhibition of Sindbis virus induced cytopathicity in vero cells.
# Oryctolagus cuniculus [7] = species on record: Oryctolagus cuniculus; assay: Inhibitory effects on DNA, RNA, and Protein synthesis in rabbit kidney cells was evaluated for incorporation of [4,5-3H]leucine; conditions: read-out: ID50 (the source's name)
# [8] = system: Vesicular stomatitis virus; assay: Inhibition of Vesicular stomatitis virus induced cytopathicity in T-21 cells.; how it was run: as §1
# Measles morbillivirus = assay: Inhibition of Measles virus induced cytopathicity in vero cells.
# [9] = system: Vesicular stomatitis virus; assay: Inhibition of Vesicular stomatitis virus induced cytopathicity in E6SM cells.; how it was run: as §1
# Poliovirus 1 = assay: Inhibition of polio virus 1 induced cytopathicity in HeLa cells.; conditions: Enterovirus C
# [10] = system: Vesicular stomatitis virus; assay: Inhibition of Vesicular stomatitis virus induced cytopathicity in RK13 cells.; how it was run: as §1
# [11] = system: Vesicular stomatitis virus; assay: Inhibition of Vesicular stomatitis virus induced cytopathicity in CV-1 cells.; how it was run: as §1
# [12] = system: Vesicular stomatitis virus; assay: Inhibition of Vesicular stomatitis virus induced cytopathicity in HeLa cells.; how it was run: as §1
# Coxsackievirus B4 = assay: Inhibition of Coxsackie B4 virus induced cytopathicity in HeLa cells.; conditions: Enterovirus B
# [13] = system: Mammalian orthoreovirus 1; assay: Inhibition of Reo virus-1 induced cytopathicity in vero cells.
# Human respirovirus 3 = assay: Inhibition of parainfluenza virus-3 induced cytopathicity in vero cells.
# [14] = system: Vesicular stomatitis virus; assay: Inhibition of Vesicular stomatitis virus induced cytopathicity in BS-C-1 cells.; how it was run: as §1
# [15] = system: Vesicular stomatitis virus; assay: Inhibition of Vesicular stomatitis virus induced cytopathicity in BALB/3T3 cells.; conditions: in Mus musculus; how it was run: as §1
# HK [16] = assay: Minimum inhibitory concentration which is required to reduce virus-induced cytopathogenicity by 50% against Vesicular stomatitis virus in human kidney (HK) cells; how it was run: as §1
# HK [17] = assay: Minimum inhibitory concentration which is required to reduce virus-induced cytopathogenicity by 50% against Vesicular stomatitis virus in human kidney; how it was run: as §1
Compound,IC50 (Oryctolagus cuniculus [1]),MIC (Human alphaherpesvirus 1),MIC [2],MIC (Vaccinia virus),MIC [5],MCC (Vero),MIC [6],MCC (HeLa),MCC (PRK),MIC (Sindbis virus),MIC (Measles morbillivirus),MIC [9],MIC (Poliovirus 1),MIC [10],MIC [12],MIC (Coxsackievirus B4),MIC [13],MIC (Human respirovirus 3),MIC [14],MIC [15],further results
CCCCCOC(=O)C(O)Cn1cnc2c(N)ncnc21 (stereo not given),21 µg/mL,> 200 µg/mL,10 µg/mL,70 µg/mL,2 µg/mL,200 µg/mL,20 µg/mL,> 400 µg/mL,200 µg/mL,200 µg/mL,70 µg/mL,3 µg/mL,> 400 µg/mL,100 µg/mL,10 µg/mL,> 400 µg/mL,30 µg/mL,70 µg/mL,100 µg/mL,> 200 µg/mL,IC50 (Oryctolagus cuniculus [3]): 151 µg/mL; MIC (HK [4]): 20 µg/mL; IC50 (Oryctolagus cuniculus [7]): 215 µg/mL; MIC [8]: 1 µg/mL; MIC [11]: 300 µg/mL
CCCOC(=O)C(O)Cn1cnc2c(N)ncnc21 (stereo not given),168 µg/mL,> 100 µg/mL,1 µg/mL,3 µg/mL,3 µg/mL,> 400 µg/mL,150 µg/mL,> 400 µg/mL,100 µg/mL,> 200 µg/mL,100 µg/mL,10 µg/mL,> 400 µg/mL,2 µg/mL,50 µg/mL,> 400 µg/mL,200 µg/mL,100 µg/mL,300 µg/mL,> 400 µg/mL,IC50 (Oryctolagus cuniculus [3]): > 276 µg/mL; MIC (HK [4]): 200 µg/mL; IC50 (Oryctolagus cuniculus [7]): > 400 µg/mL; MIC [8]: 7 µg/mL; MIC [11]: > 400 µg/mL
Nc1ncnc2c1ncn2CC(O)C(=O)OCCO (stereo not given),> 400 µg/mL,> 400 µg/mL,30 µg/mL,70 µg/mL,3 µg/mL,> 400 µg/mL,150 µg/mL,> 400 µg/mL,> 400 µg/mL,> 400 µg/mL,30 µg/mL,70 µg/mL,> 400 µg/mL,100 µg/mL,70 µg/mL,> 400 µg/mL,> 200 µg/mL,> 200 µg/mL,> 400 µg/mL,> 400 µg/mL,IC50 (Oryctolagus cuniculus [3]): > 314 µg/mL; MIC (HK [4]): 200 µg/mL; IC50 (Oryctolagus cuniculus [7]): > 400 µg/mL; MIC [8]: 30 µg/mL; MIC [11]: > 400 µg/mL
CCCCOC(=O)C(O)Cn1cnc2c(N)ncnc21 (stereo not given),102 µg/mL,> 200 µg/mL,3 µg/mL,3 µg/mL,2 µg/mL,200 µg/mL,30 µg/mL,400 µg/mL,200 µg/mL,150 µg/mL,25 µg/mL,7 µg/mL,> 400 µg/mL,100 µg/mL,15 µg/mL,> 400 µg/mL,150 µg/mL,70 µg/mL,150 µg/mL,200 µg/mL,IC50 (Oryctolagus cuniculus [3]): > 253 µg/mL; MIC (HK [4]): 50 µg/mL; IC50 (Oryctolagus cuniculus [7]): > 381 µg/mL; MIC [8]: 2 µg/mL; MIC [11]: 300 µg/mL
COC(=O)C(O)Cn1cnc2c(N)ncnc21 (stereo not given),350 µg/mL,> 400 µg/mL,3 µg/mL,7 µg/mL,3 µg/mL,> 400 µg/mL,> 400 µg/mL,> 400 µg/mL,> 400 µg/mL,> 400 µg/mL,40 µg/mL,30 µg/mL,> 400 µg/mL,1 µg/mL,70 µg/mL,> 400 µg/mL,200 µg/mL,20 µg/mL,150 µg/mL,300 µg/mL,IC50 (Oryctolagus cuniculus [3]): > 400 µg/mL; IC50 (Oryctolagus cuniculus [7]): > 400 µg/mL; MIC (HK [16]): > 400 µg/mL
CC(C)CCOC(=O)C(O)Cn1cnc2c(N)ncnc21 (stereo not given),29 µg/mL,> 400 µg/mL,3 µg/mL,10 µg/mL,1 µg/mL,400 µg/mL,15 µg/mL,400 µg/mL,400 µg/mL,200 µg/mL,12 µg/mL,2 µg/mL,> 400 µg/mL,100 µg/mL,3 µg/mL,> 400 µg/mL,30 µg/mL,> 200 µg/mL,70 µg/mL,200 µg/mL,IC50 (Oryctolagus cuniculus [3]): 114 µg/mL; MIC (HK [4]): 10 µg/mL; IC50 (Oryctolagus cuniculus [7]): 228 µg/mL; MIC [8]: 1 µg/mL; MIC [11]: 200 µg/mL
CC(C)COC(=O)C(O)Cn1cnc2c(N)ncnc21 (stereo not given),34 µg/mL,> 400 µg/mL,1 µg/mL,3 µg/mL,1 µg/mL,> 400 µg/mL,30 µg/mL,> 400 µg/mL,> 400 µg/mL,> 400 µg/mL,40 µg/mL,5 µg/mL,> 400 µg/mL,30 µg/mL,10 µg/mL,> 400 µg/mL,150 µg/mL,20 µg/mL,100 µg/mL,300 µg/mL,IC50 (Oryctolagus cuniculus [3]): 242 µg/mL; MIC (HK [4]): 20 µg/mL; IC50 (Oryctolagus cuniculus [7]): > 277 µg/mL; MIC [8]: 1 µg/mL; MIC [11]: 200 µg/mL
CCCCCCCCOC(=O)C(O)Cn1cnc2c(N)ncnc21 (stereo not given),,> 100 µg/mL,7 µg/mL,7 µg/mL,2 µg/mL,200 µg/mL,100 µg/mL,100 µg/mL,100 µg/mL,30 µg/mL,70 µg/mL,7 µg/mL,> 100 µg/mL,30 µg/mL,1 µg/mL,> 100 µg/mL,7 µg/mL,15 µg/mL,> 100 µg/mL,100 µg/mL,MIC [8]: 0.5 µg/mL; MIC [11]: > 100 µg/mL; MIC (HK [17]): 15 µg/mL
Nc1ncnc2c1ncn2C[C@H](O)CO [(S)-DHPA],> 400 µg/mL,> 400 µg/mL,15 µg/mL,30 µg/mL,4 µg/mL,> 400 µg/mL,200 µg/mL,> 400 µg/mL,> 400 µg/mL,> 400 µg/mL,30 µg/mL,15 µg/mL,> 400 µg/mL,150 µg/mL,30 µg/mL,> 400 µg/mL,200 µg/mL,20 µg/mL,> 400 µg/mL,> 400 µg/mL,IC50 (Oryctolagus cuniculus [3]): > 326 µg/mL; MIC (HK [4]): 50 µg/mL; IC50 (Oryctolagus cuniculus [7]): > 400 µg/mL; MIC [8]: 20 µg/mL; MIC [11]: > 400 µg/mL
